EP2 modulator: EP2 receptor (human) modulation. hit rate 0.83% among 260,000. P43116. EP2-expressing cells, cAMP HTRF FRET, PGE2 co-stimulation. induction, % at 25 µM;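 active = compounds whose cAMP rise, as percent of the full-agonist control response, exceeds 60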;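 also: rat C6 glioma line stably carrying human EP2 under a CMV promoter; the protocol text gives 20 µM as final concentration; 100% = response of wells given 1 µM PGE2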
Target sequence (P43116 whole entry, looked up): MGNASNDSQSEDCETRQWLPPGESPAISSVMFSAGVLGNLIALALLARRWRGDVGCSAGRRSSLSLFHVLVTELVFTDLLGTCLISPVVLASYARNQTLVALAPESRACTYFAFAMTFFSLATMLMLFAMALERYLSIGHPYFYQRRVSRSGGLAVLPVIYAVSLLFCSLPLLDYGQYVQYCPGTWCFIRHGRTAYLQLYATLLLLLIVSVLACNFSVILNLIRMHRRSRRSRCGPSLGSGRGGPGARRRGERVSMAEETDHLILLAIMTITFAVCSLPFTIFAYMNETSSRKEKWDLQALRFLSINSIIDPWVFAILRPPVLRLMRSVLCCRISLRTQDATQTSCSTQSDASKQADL
NPY Y2 blocker: antagonists of human neuropeptide Y receptor Y2. P49146. NPY-Y2 expressing cells, antagonist mode. inhibition, % at 2.7 µM. hit rate 0.99% among 140,000. AID 793; in the data active = inhibition above about 17%;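 also: 0% = vehicle with agonist challenge and 100% = reference antagonist with challenge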
PGE2 EP2 inh: EP2 receptor (human) inhibition; inhibition, % at 25 µM; C6 glioma cells expressing human EP2, cAMP TR-FRET; cells stimulated with saturating PGE2; P43116; hit rate 0.52% among 260,000;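 active = percent inhibition above 40 after rounding to a whole number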;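 also: rat C6 glioma host cells with rolipram phosphodiesterase inhibitor present; the protocol text gives 20 µM as final concentration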
NPY Y1 blocker: blocks the human neuropeptide Y Y1 receptor; inhibition, % at 3.6 µM; P25929; AID 1040; hit rate 1% among 200,000; HEK293-CNG Y1 cells, membrane potential fluorescence; NPY at EC95, then isoproterenol;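 active = inhibition above the campaign mean inhibition of all tested compounds plus 3 SD, cut at about 20% in these data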;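 also: 0% = DMSO wells given NPY plus isoproterenol and 100% = isoproterenol alone without NPY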
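Test system – HEK293 Y1/CNG channel cell line · Also added – NPY agonist 25 nM, then isoproterenol 1 µM plus Ro 20-1724 25 µM · Compound dosing – one concentration, 3.6 µM, in 0.4% DMSO · Schedule – compound incubation 1 h at room temperature, readout 45 min post-stimulation · Technique – fluorescence, membrane potential probe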
NPY1 pot ag: potentiates or activates human NPY-Y1 receptor; P25929; NPY-Y1 expressing cells, potentiator/agonist activation; activation, % at 3.6 µM; hit rate 0.37% among 220,000; AID 1304; in the data active = activation above about 33%, passing the limit was not always enough;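 also: cells stimulated with NPY at EC10 then isoproterenol at EC100; 0% = low agonist plus stimulus and 100% = saturating agonist plus stimulus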
NPY-Y2 PAM-ag: human NPY-Y2 potentiation or agonism, primary screen | P49146 | cells expressing NPY-Y2, potentiator/agonist read-out | activation, % at 3.6 µM | hit rate 0.45% among 220,000; in the data active = activation above about 27%;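 also: cells stimulated with NPY near EC25 plus isoproterenol at EC100; 0% = vehicle plus submaximal agonist and 100% = vehicle plus saturating agonist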
Numbers without * were called inactive; x = not tested or not shown; ! = repeats disagree. Shown are actives, neighbours in structure and some others; about 2.8% of the full set was active somewhere.

SMILES | EP2 modulator | NPY Y2 blocker | PGE2 EP2 inh | NPY Y1 blocker | NPY1 pot ag | NPY-Y2 PAM-ag
O=C1c2ccccc2C(=O)c2c(Nc3ccc(CCO)cc3)ccc(O)c21 | -27 | x | 5 | x | 121* | 117*
CCN(CC)C(=O)Cn1cnc2c(cnn2-c2ccccc2Cl)c1=O | -26 | x | 23 | x | x | x
O=C(COc1ccccc1)NC(=S)Nc1ccc2c3c(cccc13)CC2 | 55 | 5 | 20 | 0 | 7 | -3
Cc1ccccc1C1(O)CCN(CC(O)c2ccccc2)CC1 (configuration not stated) | -69 | x | 10 | x | x | x
CC1CCC(C(C)C)C(OC(=O)COC(=O)c2cccn2C)C1 (configuration not stated) | 40 | 14 | 18 | 14 | -19 | -18
CCOC(=O)C1=C(C)N(c2ccc(OC)cc2)C(=O)/C1=C\c1ccc(O)c(OCC)c1 | 31 | x | 41* | x | 1 | -5
O=C(Nc1nnc(-c2ccccc2Cl)o1)c1ccco1 | -4 | 2 | 8 | 4 | 10 | -13
Cc1ccc(C)c(OCC(O)CN2CCCCC2C)c1 (configuration not stated) | 14 | 2 | 10 | -10 | 101* | 80*
CC(C)(C)c1ccc(CN(Cc2ccccc2)C(c2ccccn2)c2nnnn2C(C)(C)C)cc1 (configuration not stated) | 23 | 1 | 12 | 0 | 3 | -10
CCN1CCCC1CN(Cc1cccnc1)Cc1cnn(C2CCCCC2)c1 (configuration not stated) | -3 | x | 4 | x | x | x
CCN(CCN(C)C)C(=O)c1ccc2c(c1NCCO)C(=O)c1ccccc1C2=O | -3 | x | 6 | -11 | 47* | 40*
Cc1nc2scc(-c3cccs3)c2c(=O)[nH]1 | -2 | 1 | 9 | 3 | 9 | 1
COc1ccccc1C(c1nnnn1C(C)(C)C)N1CCCc2ccccc21 (configuration not stated) | 67*! | 2 | 10 | 2 | 2 | 6
Cc1ccc(C(=N)c2ccccc2Cc2cccc3ccccc23)c2ccccc12 | 39 | x | 40* | x | x | x
CCCCn1c(=O)[nH]c(=O)c2c1ncn2Cc1ccco1 | 18 | -1 | 10 | -2 | 22 | 5
Cc1ccc(C)c(S(=O)(=O)Nc2ccc(O)c(Sc3ncn[nH]3)c2)c1 | -10 | x | 5 | x | 8 | -14
O=C(CCN1CCCCC1)N1CCc2c([nH]c3ccccc23)[C@H]1c1cccnc1 | 5 | x | 43* | x | x | x
CCC(c1nnnn1C(C)(C)C)N(CCc1ccccc1C)Cc1cc2cc(C)ccc2[nH]c1=O (configuration not stated) | 65* | x | 16 | x | x | x
COc1cc2nc(-c3ccc(Br)o3)oc(=O)c2cc1OC | 5 | 4 | 40* | 2 | -5 | 13
COc1ccc(N2CC(C(=O)OCC(=O)Nc3ccccc3Cl)CC2=O)cc1 (configuration not stated) | -76 | x | 10 | x | x | x
Cc1ccc2[nH]c(=O)c(C(c3nnnn3C3CCCC3)N(Cc3ccco3)CC3CCCO3)cc2c1 (configuration not stated) | 31 | x | 12 | x | x | x
CC1CCC(C(C)C)C(OCC(O)CNC(C)C)C1 (configuration not stated) | 5 | x | 5 | x | 107* | 98*
CN=c1scc(-c2ccccc2F)n1/N=C/c1ccc(O)c(O)c1O | -39 | x | 14 | -1 | 42* | 29*
Cn1c(=O)c2c(nc(CN3CCN(c4ccccc4)CC3)n2CCc2ccccc2)n(C)c1=O | x | 0 | 7 | 5 | -21 | -15
CCc1nc(N=C(N)N)nc2ccc(C)cc12 | 8 | x | 9 | x | x | x
SMILES | EP2 modulator | NPY Y2 blocker | PGE2 EP2 inh | NPY Y1 blocker | NPY1 pot ag | NPY-Y2 PAM-ag
CN1CCN(S(=O)(=O)c2ccc(NC(=O)Nc3cccc(Cl)c3)cc2)CC1 | -24 | -4 | 43* | -9 | 33 | 27
CC(=O)Nc1ccc(S(=O)(=O)NC2=C(N3CCN(Cc4ccccc4)CC3)C(=O)c3ccccc3C2=O)cc1 | -22 | -7 | x | -12 | 5 | 4
CCc1ccc2c(c1)-c1c(s[s+]c1SC(C)=O)C(C)(C)N2 | 65* | x | 9 | x | x | x
CCOc1ccc2[nH]c(=O)c(CN(Cc3cccs3)C(CC)c3nnnn3C3CCCC3)cc2c1 (configuration not stated) | 62* | x | 6 | x | x | x
CC(C)c1nccn1CCC(=O)N1CCCC(n2nc(-c3cccs3)ccc2=O)C1 (configuration not stated) | -13 | x | x | x | x | x
CCC(C)(C)NC(=O)C(c1cccnc1)N(Cc1ccccc1F)C(=O)c1csnn1 (configuration not stated) | -78 | x | 4 | x | x | x
NS(=O)(=O)c1cc2c(cc1Cl)NC(c1ccccc1)NS2(=O)=O (configuration not stated) | 12 | x | 9 | x | x | x
CC(=O)N1CCCCC1C12CC3CC(CC(C3)C1)C2 (configuration not stated) | 48 | x | 6 | x | x | x
COc1ccccc1OCC(O)Cn1c(=N)n(Cc2ccccc2)c2ccccc21 (configuration not stated) | -5 | 39* | 3 | 27* | -55 | -26
CC(=O)NCCn1c(SCc2ccccc2F)nc2ccccc2c1=O | 29 | 2 | 5 | -6 | 77* | 102*
Cc1sc(N)c(C(=O)c2ccc(Br)cc2)c1C | 71* | x | 14 | x | x | x
COc1cccc(CC2(CO)CCCN(Cc3ccc(-c4ccco4)cc3)C2)c1 (configuration not stated) | -36 | x | 3 | 5 | -3 | -9
CC(C)c1ccc(NC(=O)COc2ccccn2)cc1 | -17 | x | 95* | -4 | -23 | -12
CC1(C)CC(=O)C=C(NNC(=O)c2ccccc2)C1 | 35 | 8 | 6 | 0 | 8 | 21
COc1ccc(Nc2ccc(C(N)=O)cc2[N+](=O)[O-])cc1 | -46 | x | 7 | 5 | 9 | 6
CC1(C)Cc2c(sc3[nH]c(=S)n(Cc4ccco4)c(=O)c23)CO1 | 37 | 2 | 40* | 0 | -4 | 0
COc1ccc(-n2c(SC)nnc2-c2ccc(Cl)cc2)c(OC)c1 | 57 | x | 10 | x | x | x
O=C(Nc1nc2ccc(F)cc2s1)c1cccc(Cl)c1 | -24 | x | 4 | x | x | x
CCOC(=O)c1ccc(CC(=O)c2ccc(O)cc2O)o1 | -6 | 2 | 7 | -3 | 34 | 35*
O=C(Cc1cccs1)Nc1cccc(-c2nc3cc4ccccc4cc3[nH]2)c1 | -78 | 3 | 117* | -2 | -5 | -4
CC(C)CC(=O)NC(=S)Nc1cccc2nsnc12 | 10 | x | 24 | 2 | 15 | 9
c1ccc2nc(N3CCCC3)c(N3CCCC3)nc2c1 | 68*! | 10 | 11 | -1 | 15 | 5
COc1cccc(-c2[nH]nc3c2C(c2ccc(C)o2)C(C#N)=C(N)O3)c1 (configuration not stated) | -12 | 21* | 21 | 29* | 15 | -16
Cc1cc(=O)cc(C)n1-c1ccc(Br)cc1 | 23 | x | 5 | 5 | -3 | 5
Nc1ncnc2c1nc(Br)n2C1OC2COP(=O)(O)O[C@@H]2C1O (some centres not stated) | 93* | x | 2 | x | x | x
COCc1nnc(NC(=O)C2CC(=O)N(c3ccc(C)cc3)C2)s1 (configuration not stated) | 4 | x | 9 | x | x | x
CCC(C)NC(=O)CSc1nc2c(sc3ccccc32)c(=O)n1CCCN1CCOCC1 (configuration not stated) | -3 | 4 | 2 | 2 | 22 | -4
O=C1NC(=O)N(c2ccc(F)cc2)C(=O)/C1=C/c1ccco1 | -120 | x | 53* | x | x | x
